Compound activity (PubChem)
Most compounds without a hit are left out; they make up all but 4.5% or so of the library.
XBP1 UPR activ – adaptive UPR (XBP1) activation; actives 0.33% (n = 330,000); CHO-XBP1 luciferase reporter, IRE1-XBP1 UPR activation, luminescence; percent of tunicamycin response, DMSO as zero; activation, % at 20 µM; AID 463104;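 active = versus positive control, 20 µM dose yields 30% or more activation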;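 also: 100% = tunicamycin at 10 µg/mL and 0% = DMSO only wells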
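Material: CHO-XBP1 cells stably carrying IRE1-XBP1-driven luciferase reporter / Amount: 1000 cells per well / Compound: 20 µM, 1% DMSO / Times: 6 h treatment, 37 °C / Detection: luciferase luminescence / Measure: % activation of reporter signal versus tunicamycin and DMSO controls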
p97 inhibitor – blocks human p97 ATPase activity; actives 0.42% (n = 220,000); P55072; inhibition, % at 8 µM; recombinant p97 ATPase, Kinase-Glo ATP luminescence, 3 h; in the data active = inhibition above about 15%;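 also: 0% = DMSO vehicle and 100% = wells lacking enzyme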
Target sequence (P55072 whole entry, looked up): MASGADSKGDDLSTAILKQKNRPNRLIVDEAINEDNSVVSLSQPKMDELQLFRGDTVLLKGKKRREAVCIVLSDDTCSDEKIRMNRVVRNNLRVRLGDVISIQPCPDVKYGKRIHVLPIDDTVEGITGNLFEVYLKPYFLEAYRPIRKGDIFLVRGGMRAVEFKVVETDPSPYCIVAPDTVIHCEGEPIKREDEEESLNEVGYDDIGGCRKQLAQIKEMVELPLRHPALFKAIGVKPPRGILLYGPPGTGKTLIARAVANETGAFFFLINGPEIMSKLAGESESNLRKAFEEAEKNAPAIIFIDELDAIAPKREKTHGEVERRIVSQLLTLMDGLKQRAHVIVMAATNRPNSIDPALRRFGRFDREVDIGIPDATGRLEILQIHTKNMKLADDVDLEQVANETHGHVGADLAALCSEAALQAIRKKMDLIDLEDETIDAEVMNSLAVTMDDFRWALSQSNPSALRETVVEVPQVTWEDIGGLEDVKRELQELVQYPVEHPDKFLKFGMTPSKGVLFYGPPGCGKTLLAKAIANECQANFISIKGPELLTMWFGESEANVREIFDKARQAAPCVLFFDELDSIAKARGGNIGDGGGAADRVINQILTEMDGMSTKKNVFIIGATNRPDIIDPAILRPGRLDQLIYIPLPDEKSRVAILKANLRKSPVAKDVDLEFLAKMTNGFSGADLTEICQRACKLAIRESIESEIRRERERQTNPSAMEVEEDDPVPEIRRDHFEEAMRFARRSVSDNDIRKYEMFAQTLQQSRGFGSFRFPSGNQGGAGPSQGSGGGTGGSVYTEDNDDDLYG
CHOP inhibitor – inhibitors of CHOP induction in ER stress response | CHO-K1 CHOP-promoter luciferase, tunicamycin-induced, 15-18 h | inhibition, % at 10 µM | actives 3.8% (n = 220,000);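 active = compounds that reduced the stress-induced luciferase reporter signal by more than about 70% of percent inhibition, limit read from the data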;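 also: 0% = tunicamycin plus vehicle and 100% = wells without tunicamycin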
CHOP UPR activ – apoptotic UPR (CHOP) activation; AID 449763; activation, % at 10 µM; actives 0.34% (n = 330,000); CHO-CHOP luciferase reporter, luminescence; percent of tunicamycin response over DMSO baseline;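 active = at 10 µM dose, activation of 40% or more, normalized to positive control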;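 also: 100% = tunicamycin at 10 µg/mL and 0% = DMSO alone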
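Dosing – one dose, 10 µM in 0.5% DMSO · System – CHO-CHOP cells, stable luciferase reporter of PERK-eIF2a-CHOP signalling · Input – 500 cells/well · Control set – tunicamycin 10 µg/mL final as positive, DMSO-only wells as negative · Timing – 6 h compound treatment, 37 °C · Measure – % activation vs tunicamycin · Technique – luminescence read with Steady-Glo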
NS3 helicase inh – HCV NS3 helicase inhibition; NS3 helicase DNA unwinding, Cy5 molecular beacon fluorescence; inhibition, % at 10.9 µM; actives 0.56% (n = 290,000); AID 1800;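 active = inhibition above the mean of all tested compounds plus 3 SD, set per campaign, cut at about 35% in these data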;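 also: 0% = DMSO wells and 100% = thioflavine S control wells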
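Assay system – hepatitis C virus NS3 helicase domain fragment enzyme · Buffer or medium – MOPS pH 6.5, MgCl2, DTT, Tween20, BSA · Reagent – Cy5/quencher beacon DNA duplex and ATP to start · Compound – single 10.9 µM dose · Timing – 1 h at 25 °C · Technique – Cy5 beacon fluorescence read at start and 1 h · Measure – % inhibition of unwinding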
PfM18AAP inh – blocks P. falciparum M18 aspartyl aminopeptidase; recombinant PfM18AAP, H-Glu-NHMec fluorogenic cleavage; AID 1822; inhibition, % at 7.35 µM; actives 1.2% (n = 290,000);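 active = inhibition above the campaign mean inhibition over all tested compounds plus 3 SD, cut at about 28% in these data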;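 also: 0% = plate median of test compound wells and 100% = 2 mM ZnCl2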
An asterisk follows results filed as active; / = not tested or not shown.

SMILES	XBP1 UPR activ	p97 inhibitor	CHOP inhibitor	CHOP UPR activ	NS3 helicase inh	PfM18AAP inh
COC(=O)c1ccc(/C=C2/SC(=S)N(CCCC(=O)Nc3ccccn3)C2=O)cc1	-5	5	77*	-7	7	4
Cc1cc(Cl)c(S(=O)(=O)NC2CCCC2)cc1OCC(=O)NC1CCCCC1	-2	-1	70*	-1	10	10
COc1cc(CO)cc(Br)c1OCC(=O)Nc1cccc2ccccc12	3	0	-1	-1	2	0
CCc1ccc(C(=O)Cn2ccsc2=N)cc1	-5	/	/	4	2	5
O=C(Cc1ccccc1)Nc1ccccc1Sc1ccccc1	-2	0	16	1	-19	-3
Cc1ccccc1NC(=O)c1c(C)[nH]c(=S)c(C#N)c1-c1ccco1	0	9	-16	3	49*	16
Cc1cc(C)cc(C(=O)Nc2ccncc2)c1	2	/	/	1	21	0
CCOC(=O)c1c(C)[nH]c(C)c1C(=O)COC(=O)c1ccc([N+](=O)[O-])s1	0	/	/	1	/	/
O=C(Cn1c(=O)cnc2ccccc21)N1CCN(S(=O)(=O)c2ccccc2Br)CC1	-4	/	/	-1	/	/
Cc1nc2ncnn2c(N2CCN(c3cccc(C(F)(F)F)c3)CC2)c1C	1	-4	73*	6	7	-12
Cc1ccc(N2C(=O)c3ccccc3C2C(=O)c2ccc(O)cc2O)cc1 (stereo unspecified)	3	6	10	1	20	30*
COc1ccc(NC(=O)C(C)(C)Oc2ccc(Cl)cc2)cn1	-3	/	/	0	/	/
COc1ccc2ccccc2c1/C=N\NC(=O)c1ccc(C)s1	-1	/	/	1	-2	-3
Cc1ccccc1Nc1ncnc2c1cnn2-c1ccccc1	4	-3	73*	5	3	1
COc1ccc2oc(=O)c(C(=O)Nc3cccc(C)c3)cc2c1	10	2	82*	7	-5	-5
CC(C)(C)c1ccc(/C=N/Nc2cccc(C(=O)O)c2)cc1	-8	1	24	-6	23	30*
COc1ccc(CCNC(=S)N2CCN(S(=O)(=O)c3ccccc3F)CC2)cc1	0	/	/	5	-8	1
CC1(C)Cc2c(sc(NC(=O)C(=O)N3CCCCC3)c2C(N)=O)CO1	-5	/	/	-2	16	8
N=C(N)SCc1cn(-c2ccccc2)nc1-c1ccc(Br)cc1	/	8	106*	/	-53	-1
CC(C)Oc1ccccc1/C=N/NC(=O)C1CC1	0	/	/	-1	/	/
Cc1ccc(/C=C/c2ccc(=O)n(Cc3ccc(F)cc3)n2)cc1	-2	-2	79*	-1	-7	0
CCOC(=O)Cn1nnnc1C(C(C)C)N(Cc1cccs1)Cc1cc2cc(C)ccc2[nH]c1=O (stereo unspecified)	7	0	43	0	-1	31*
COc1cc(/C=N/NC(=O)Cc2ccc(Br)cc2)cc(OC)c1O	1	0	4	2	-2	5
CCCCC(=O)NC(c1ccc([N+](=O)[O-])cc1)c1c(O)ccc2ccccc12 (stereo unspecified)	-3	7	78*	2	-3	-5
Cc1cc(OCc2nnc(SCC(=O)OC3CCCCC3)o2)ccc1Cl	-2	4	37	0	-6	-11
CCCOc1ccc(C(=O)Nc2ccc(S(=O)(=O)N3C[C@@H]4C[C@@H](C3)c3cccc(=O)n3C4)cc2)cc1	2	/	/	3	/	/
COCC(=O)N/N=C/c1c(C)[nH]n(-c2ccccc2)c1=O	-2	0	73*	7	6	1
CCOC(=O)c1ccc(Nc2c(OCC)c(=O)c2=O)cc1	-4	4	58	1	-8	3
